Active and inactive are the calls of the source. The calls are words filed in the database; no cut-off is given here.
Assays:
Homo sapiens [1] = species: Homo sapiens; experiment: Inhibition of human topoisomerase 2-mediated pBR322 DNA relaxation at 10 uM after 30 mins by agarose gel electrophoresis
HeLa = experiment: Cytotoxicity against human HeLa cells after 48 hrs by MTT assay; format: functional, cell-based
In short: (§1)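 Cells seeded at 5000 per well, left overnight, then exposed to compound at 0–50 μM for 48 h. MTT (20 μL of 2.5 mg mL−1) added for a further 4 h at 37 °C, formazan dissolved in DMSO, absorbance read at 570 nm. Quadruplicate wells, N > 2 determinations, mean IC50 taken as the concentration reducing cell number to 50%.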

[2] = target: T1, DNA topoisomerase 1 (Homo sapiens) (UniProt P11387); experiment: Inhibition of topoisomerase 1 (unknown origin)-mediated pBR322 DNA relaxation at 50 uM after 30 mins by agarose gel electrophoresis
T1 sequence (whole entry): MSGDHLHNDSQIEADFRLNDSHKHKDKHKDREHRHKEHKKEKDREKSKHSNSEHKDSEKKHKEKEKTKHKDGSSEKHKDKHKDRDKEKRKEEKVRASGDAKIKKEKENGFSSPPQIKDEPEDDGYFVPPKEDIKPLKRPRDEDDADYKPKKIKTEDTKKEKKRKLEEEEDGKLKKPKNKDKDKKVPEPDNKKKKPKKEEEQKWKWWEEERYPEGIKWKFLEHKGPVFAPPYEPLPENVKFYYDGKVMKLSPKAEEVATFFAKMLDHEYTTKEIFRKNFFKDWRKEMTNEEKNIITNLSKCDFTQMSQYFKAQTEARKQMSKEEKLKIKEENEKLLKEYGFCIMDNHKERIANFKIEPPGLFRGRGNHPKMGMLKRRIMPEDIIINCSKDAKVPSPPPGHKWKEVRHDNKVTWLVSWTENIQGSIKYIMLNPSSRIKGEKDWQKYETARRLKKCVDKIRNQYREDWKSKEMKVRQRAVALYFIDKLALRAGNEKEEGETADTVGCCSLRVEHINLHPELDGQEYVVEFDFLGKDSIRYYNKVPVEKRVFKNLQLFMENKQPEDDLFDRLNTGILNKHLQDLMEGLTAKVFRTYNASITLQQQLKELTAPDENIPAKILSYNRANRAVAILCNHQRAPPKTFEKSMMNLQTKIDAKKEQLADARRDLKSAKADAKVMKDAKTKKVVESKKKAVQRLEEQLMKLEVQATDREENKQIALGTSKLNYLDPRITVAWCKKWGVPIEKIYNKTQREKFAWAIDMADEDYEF
In short: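 Topo I relaxation of pBR322 with compound at 30 min, 37 °C, camptothecin positive control. Stopped with SDS/bromophenol blue/glycerol dye, run on 1% agarose in TAE for 1.5 h, Ged Red stained, UV visualized.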

A549 = experiment: Cytotoxicity against human A549 cells after 48 hrs by MTT assay; format: functional, cell-based; conditions: A549, 48 h; in short: as §1
Homo sapiens [3] = species: Homo sapiens; experiment: Inhibition of human topoisomerase 2-mediated pBR322 DNA relaxation at 50 uM after 30 mins by agarose gel electrophoresis
In short: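 Relaxation of 200 ng supercoiled pBR322 by 1 U Topo II (TopoGEN) in 20 μL buffer: 50 mM Tris-HCl pH 8.0, 150 mM NaCl, 10 mM MgCl2, 2 mM ATP, 0.5 mM DTT, 30 μg/mL BSA. Incubated 30 min at 37 °C, stopped with sarcosyl/glycerol dye. Products run on 1% agarose in TAE (1.5 h, 75 V), Ged Red stained, UV imaged; etoposide positive control.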

Homo sapiens [4] = species: Homo sapiens; experiment: Inhibition of human topoisomerase 2-mediated pBR322 DNA relaxation at 20 uM after 30 mins by agarose gel electrophoresis
Raji = experiment: Cytotoxicity against human Raji cells after 48 hrs by MTT assay; format: functional, cell-based; in short: as §1
HL-60 = experiment: Cytotoxicity against human HL60 cells after 48 hrs by MTT assay; format: functional, cell-based; conditions: HL-60, 48 h; in short: as §1
PC-3 = experiment: Cytotoxicity against human PC3 cells after 48 hrs by MTT assay; format: functional, cell-based; conditions: PC-3, 48 h; in short: as §1
MDA-MB-231 = experiment: Cytotoxicity against human MDA-MB-231 cells after 48 hrs by MTT assay; format: functional, cell-based; conditions: MDA-MB-231, 48 h; in short: as §1
Homo sapiens [5] = species: Homo sapiens; experiment: Poison activity at human topoisomerase 2 assessed as […] at 50 uM after 6 mins by agarose gel electrophoresis
Homo sapiens [6] = species: Homo sapiens; experiment: Inhibition of catalytic activity of human topoisomerase 2 assessed as decrease in levels of linear pBR322 DNA trapped by etoposide at 50 uM after 6 mins by agarose gel electrophoresis
DNA [7] = experiment: Induction of Escherichia coli pBR322 DNA intercalation assessed as transformation of topoisomerase1-relaxed pBR322 DNA in to supercoiled DNA at 50 uM preincubated for 10 mins followed by topoisomerase-1 addition and measured after 30 mins by agarose gel electrophoresis method; format: nucleic-acid assay
In short: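 Unwinding: pBR322 first relaxed by Topo I in buffer (50 mM Tris-HCl pH 7.5, 50 mM KCl, 10 mM MgCl2, 0.5 mM DTT, 0.1 mM EDTA, 30 μg/mL BSA). 0.1 μg relaxed DNA preincubated with compound 10 min at room temperature, then Topo I (1 U) added, 30 min at 37 °C. Phenol-chloroform stop, SDS/EDTA added, agarose electrophoresis in TAE, UV imaging.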

Homo sapiens [8] = species: Homo sapiens; experiment: Inhibition of human topoisomerase 2-mediated pBR322 DNA relaxation at 100 uM after 30 mins by agarose gel electrophoresis
Homo sapiens [9] = species: Homo sapiens; experiment: Poison activity at human topoisomerase 2 assessed as transformation of supercoiled pBR322 DNA to linear pBR322 DNA at 100 uM after 6 mins by agarose gel electrophoresis
DNA [10] = experiment: Induction of Escherichia coli pBR322 DNA intercalation assessed as transformation of topoisomerase1-relaxed pBR322 DNA in to supercoiled DNA at 5 uM preincubated for 10 mins followed by topoisomerase-1 addition and measured after 30 mins by agarose gel electrophoresis method; format: nucleic-acid assay
In short: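 0.1 μg relaxed DNA incubated with compound 10 min at room temperature, then Topo I (1 U) added, 37 °C for 30 min. Stopped with phenol-chloroform and SDS/EDTA. Products resolved on agarose gel in TAE and imaged under UV.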

With O=C(O)CN1C(=O)/C(=C/c2nc3ccc(F)cc3n2Cc2ccccc2F)SC1=S the inhibition (Homo sapiens [1]) was “Active”, the IC50 (HeLa) was over 50 µM and the inhibition [2] was “inactive”. For the same compound, the IC50 (A549) was over 50 µM, the inhibition (Homo sapiens [3]) was “Active” and the inhibition (Homo sapiens [4]) was “Active”. For the same compound, the IC50 (Raji) was 22.4 µM, the IC50 (HL-60) was 5.23 µM and the IC50 (PC-3) was over 50 µM. It also gave an IC50 (MDA-MB-231) of over 50 µM.

In the case of Cc1ccc(Cn2c(/C=C3\SC(=S)N(CC(=O)O)C3=O)nc3ccccc32)cc1, the inhibition (Homo sapiens [1]) is reported as “Active”, the IC50 (HeLa) is reported as 1.28 µM and the inhibition [2] is reported as “inactive”. For the same compound, the IC50 (A549) was 3.22 µM, the inhibition (Homo sapiens [4]) was “Active” and the IC50 (Raji) was 0.96 µM. For the same compound, the IC50 (HL-60) was 0.54 µM, the Activity (Homo sapiens [5]) was “inactive” and the IC50 (PC-3) was 2.64 µM. The inhibition (Homo sapiens [6]) was “Active”, the Activity (DNA [7]) was “inactive” and the IC50 (MDA-MB-231) was 1.04 µM.

For COc1cc([C@@H]2c3cc4c(cc3[C@@H](O[C@@H]3O[C@@H]5CO[C@@H](C)O[C@H]5[C@H](O)[C@H]3O)[C@H]3COC(=O)[C@H]23)OCO4)cc(OC)c1O [ETOPOSIDE], the IC50 (HeLa) was 28.6 µM, the IC50 (A549) was 2.46 µM and the inhibition (Homo sapiens [4]) was “Active”. The IC50 (Raji) was 1.21 µM, the IC50 (HL-60) was 0.58 µM and the IC50 (PC-3) was 13.2 µM. The inhibition (Homo sapiens [8]) was “Active”, the Activity (Homo sapiens [9]) was “Active” and the IC50 (MDA-MB-231) was 30.3 µM.

With O=C(O)CN1C(=O)/C(=C/c2nc3cc(Cl)ccc3n2Cc2ccccc2F)SC1=S the inhibition (Homo sapiens [1]) was “Active”, the IC50 (HeLa) was 9.52 µM and the inhibition [2] was “inactive”. The IC50 (A549) was 5.64 µM, the inhibition (Homo sapiens [3]) was “Active” and the inhibition (Homo sapiens [4]) was “Active”. For the same compound, the IC50 (Raji) was 2.78 µM, the IC50 (HL-60) was 0.87 µM and the IC50 (PC-3) was 3.48 µM. The IC50 (MDA-MB-231) was 1.67 µM.

With O=C(O)CN1C(=O)/C(=C/c2nc3ccc(Cl)cc3n2Cc2ccccc2F)SC1=S the inhibition (Homo sapiens [1]) was “Active”, the IC50 (HeLa) was 7.62 µM and the inhibition [2] was “inactive”. For the same compound, the IC50 (A549) was 26.9 µM, the inhibition (Homo sapiens [3]) was “Active” and the inhibition (Homo sapiens [4]) was “Active”. For the same compound, the IC50 (Raji) was 8.87 µM, the IC50 (HL-60) was 5.23 µM and the IC50 (PC-3) was 17.3 µM. The IC50 (MDA-MB-231) was 9.57 µM.

With Cc1ccc(Cn2c(/C=C3\SC(=S)N(CC(=O)O)C3=O)nc3cc(F)ccc32)cc1 the inhibition (Homo sapiens [1]) was “Active”, the IC50 (HeLa) was 2.38 µM and the inhibition [2] was “inactive”. For the same compound, the IC50 (A549) was 13.8 µM, the inhibition (Homo sapiens [3]) was “Active” and the inhibition (Homo sapiens [4]) was “Active”. The IC50 (Raji) was 3.28 µM, the IC50 (HL-60) was 1.17 µM and the IC50 (PC-3) was 10.2 µM. For the same compound, the IC50 (MDA-MB-231) was 6.55 µM.

Cc1ccc(Cn2c(/C=C3\SC(=S)N(CC(=O)O)C3=O)nc3cc(Cl)ccc32)cc1 was tested, and the inhibition (Homo sapiens [1]) was “Active”, the IC50 (HeLa) was 21.4 µM and the inhibition [2] was “inactive”. For the same compound, the IC50 (A549) was 38.6 µM, the inhibition (Homo sapiens [3]) was “Active” and the inhibition (Homo sapiens [4]) was “Active”. For the same compound, the IC50 (Raji) was 20.9 µM, the IC50 (HL-60) was 2.72 µM and the IC50 (PC-3) was 26.7 µM. For the same compound, the IC50 (MDA-MB-231) was 13.7 µM.

With CC[n+]1c(-c2ccccc2)c2cc(N)ccc2c2ccc(N)cc21 the Activity (DNA [10]) was “Active”.

Cc1ccc(Cn2c(/C=C3\SC(=S)N(CC(=O)O)C3=O)nc3ccc(F)cc32)cc1 was tested, and the inhibition (Homo sapiens [1]) was “Active”, the IC50 (HeLa) was 3.92 µM and the inhibition [2] was “inactive”. The IC50 (A549) was 9.64 µM, the inhibition (Homo sapiens [3]) was “Active” and the inhibition (Homo sapiens [4]) was “Active”. For the same compound, the IC50 (Raji) was 2.44 µM, the IC50 (HL-60) was 1.69 µM and the IC50 (PC-3) was 5.82 µM. It also gave an IC50 (MDA-MB-231) of 3.86 µM.

With O=C(O)CN1C(=O)/C(=C/c2nc3ccccc3n2Cc2ccc(F)c(F)c2)SC1=S the inhibition (Homo sapiens [1]) was “Active”, the IC50 (HeLa) was 16 µM and the inhibition [2] was “inactive”. The IC50 (A549) was 13.4 µM, the inhibition (Homo sapiens [3]) was “Active” and the inhibition (Homo sapiens [4]) was “Active”. The IC50 (Raji) was 7.25 µM, the IC50 (HL-60) was 2.74 µM and the IC50 (PC-3) was 5.97 µM. For the same compound, the IC50 (MDA-MB-231) was 3.76 µM.

COc1ccc2c(c1)nc(/C=C1\SC(=S)N(CC(=O)O)C1=O)n2Cc1ccc(C)cc1 was tested, and the inhibition (Homo sapiens [1]) was “Active”, the IC50 (HeLa) was 1.82 µM and the inhibition [2] was “inactive”. For the same compound, the IC50 (A549) was 5.68 µM, the inhibition (Homo sapiens [3]) was “Active” and the inhibition (Homo sapiens [4]) was “Active”. The IC50 (Raji) was 1.79 µM, the IC50 (HL-60) was 0.77 µM and the IC50 (PC-3) was 3.64 µM. For the same compound, the IC50 (MDA-MB-231) was 1.22 µM.

In the case of O=C(O)CN1C(=O)/C(=C/c2nc3ccccc3n2Cc2ccccc2F)SC1=S, the inhibition (Homo sapiens [1]) is reported as “Active”, the IC50 (HeLa) is reported as 0.64 µM and the inhibition [2] is reported as “inactive”. The IC50 (A549) was 2.67 µM, the inhibition (Homo sapiens [4]) was “Active” and the IC50 (Raji) was 1.23 µM. The IC50 (HL-60) was 0.21 µM, the Activity (Homo sapiens [5]) was “inactive” and the IC50 (PC-3) was 1.86 µM. The inhibition (Homo sapiens [6]) was “Active”, the Activity (DNA [7]) was “inactive” and the IC50 (MDA-MB-231) was 0.33 µM.

With COc1ccc2nc(/C=C3\SC(=S)N(CC(=O)O)C3=O)n(Cc3ccccc3F)c2c1 the inhibition (Homo sapiens [1]) was “Active”, the IC50 (HeLa) was 28.1 µM and the inhibition [2] was “inactive”. For the same compound, the IC50 (A549) was 36.2 µM, the inhibition (Homo sapiens [3]) was “Active” and the inhibition (Homo sapiens [4]) was “Active”. For the same compound, the IC50 (Raji) was 12.3 µM, the IC50 (HL-60) was 6.44 µM and the IC50 (PC-3) was over 50 µM. For the same compound, the IC50 (MDA-MB-231) was 22.4 µM.

Reference: ChEMBL document CHEMBL4257549, “Design, synthesis and biological evaluation of benzimidazole-rhodanine conjugates as potent topoisomerase II inhibitors” (Medchemcomm, 2018)
